Test results reported in ChEMBL document CHEMBL1147085, “Metabolism and pharmacokinetics of a novel Src kinase inhibitor TG100435 ([7-(2,6-dichloro-phenyl)-5-methyl-benzo[1,2,4]triazin-3-yl]-[4-(2-pyrrolidin-1-yl-ethoxy)-phenyl]-amine) and its active N-oxide metabolite TG100855 …” (Drug Metab Dispos, 2007).

Legend:
Mus musculus [1] = assay: Drug level in BALB/c mouse plasma at 5 mg/kg, ip; assay type: ADME, organism-based; parameters: dose 5 mg/kg, route intraperitoneal; conditions: in vivo
How it was run: (§1)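 Male BALB/c mice (~25 g); fasted overnight for single p.o. dosing, not fasted for i.v. or i.p. dosing. Composite blood sampling, n=3 per time point: 5, 15, 30 min, 1, 3, 6, 24, 48 hr after i.v. dose; 0.5, 1, 3, 5, 8, 24, 30, 48 hr after p.o. or i.p. dose. Heparinized plasma, both parent and N-oxide measured by LC/MS/MS (MRM 494.2/98.1 and 510.2/98.1); non-compartmental analysis, AUC by linear trapezoidal rule.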

Rattus norvegicus [2] = assay: AUC (0 to infinity) in Sprague-Dawley rat assessed as AUC of ([7-(2,6-Dichloro-phenyl)-5-methyl-benzo[1,2,4]triazin-3-yl]-[4-(2-pyrrolidin-1-yl-ethoxy)-phenyl]-amine) at 5 mg/kg, iv; assay type: ADME, organism-based, Plasma; parameters: time infinity, dose 5 mg/kg, route intravenous; conditions: in vivo
[3] = Tmax in Sprague-Dawley rat at 25 mg/kg, po; assay type: ADME, organism-based; parameters: dose 25 mg/kg, route oral; conditions: in vivo
[4] = Clearance in BALB/c mouse at 5 mg/kg, iv; assay type: ADME, organism-based; parameters: dose 5 mg/kg, route intravenous; conditions: in vivo; how it was run: as §1
[5] = Cmax in BALB/c mouse at 25 mg/kg, po; assay type: ADME, organism-based; parameters: dose 25 mg/kg, route oral; conditions: in vivo; how it was run: as §1
[6] = AUC (0 to infinity) in BALB/c mouse at 5 mg/kg, iv; assay type: ADME, organism-based; parameters: time infinity, dose 5 mg/kg, route intravenous; conditions: plasma; how it was run: as §1
Ephrin type-B receptor 4 = molecular target: T1, Ephrin type-B receptor 4 (Homo sapiens, UniProt P54760); assay: Inhibition of EphB4 by luminescence based kinase assay
T1 sequence (P54760 whole entry): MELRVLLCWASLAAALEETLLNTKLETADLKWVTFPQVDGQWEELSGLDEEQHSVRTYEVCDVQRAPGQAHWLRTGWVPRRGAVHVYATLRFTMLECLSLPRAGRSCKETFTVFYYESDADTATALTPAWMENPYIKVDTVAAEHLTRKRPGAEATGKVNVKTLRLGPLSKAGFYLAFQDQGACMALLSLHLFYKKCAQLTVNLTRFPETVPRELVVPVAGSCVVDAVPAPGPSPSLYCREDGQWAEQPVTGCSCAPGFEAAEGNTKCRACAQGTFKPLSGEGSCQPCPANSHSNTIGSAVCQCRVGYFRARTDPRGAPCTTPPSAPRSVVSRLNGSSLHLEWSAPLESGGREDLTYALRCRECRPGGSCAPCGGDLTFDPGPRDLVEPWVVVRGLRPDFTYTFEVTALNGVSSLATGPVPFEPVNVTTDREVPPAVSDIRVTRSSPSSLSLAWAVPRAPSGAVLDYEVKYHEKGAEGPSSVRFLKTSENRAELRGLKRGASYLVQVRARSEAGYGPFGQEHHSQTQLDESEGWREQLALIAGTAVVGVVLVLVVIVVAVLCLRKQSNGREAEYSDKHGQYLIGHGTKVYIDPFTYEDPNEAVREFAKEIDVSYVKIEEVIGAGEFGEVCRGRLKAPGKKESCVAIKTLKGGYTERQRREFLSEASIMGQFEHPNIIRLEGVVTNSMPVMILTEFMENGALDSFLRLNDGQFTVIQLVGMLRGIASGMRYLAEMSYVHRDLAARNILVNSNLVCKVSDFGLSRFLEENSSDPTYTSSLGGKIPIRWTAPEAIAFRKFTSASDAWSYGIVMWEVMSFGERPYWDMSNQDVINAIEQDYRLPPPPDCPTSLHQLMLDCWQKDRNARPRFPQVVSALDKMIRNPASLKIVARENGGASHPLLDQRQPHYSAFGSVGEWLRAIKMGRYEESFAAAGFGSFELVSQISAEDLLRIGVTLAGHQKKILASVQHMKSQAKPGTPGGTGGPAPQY

[7] = Half life in Sprague-Dawley rat at 5 mg/kg, ip; assay type: ADME, organism-based; parameters: dose 5 mg/kg, route intraperitoneal; conditions: in vivo
Mus musculus [8] = assay: AUC (0 to infinity) in BALB/c mouse assessed as AUC of ([7-(2,6-Dichloro-phenyl)-5-methyl-benzo[1,2,4]triazin-3-yl]-[4-(2-pyrrolidin-1-yl-ethoxy)-phenyl]-amine) at 5 mg/kg, iv; assay type: ADME, organism-based, Plasma; parameters: time infinity, dose 5 mg/kg, route intravenous; conditions: in vivo; how it was run: as §1
[9] = AUC (0 to infinity) in BALB/c mouse at 5 mg/kg, ip; assay type: ADME, organism-based; parameters: time infinity, dose 5 mg/kg, route intraperitoneal; conditions: plasma; how it was run: as §1
Mus musculus [10] = assay: AUC (0 to infinity) in BALB/c mouse assessed as AUC of ([7-(2,6-Dichloro-phenyl)-5-methyl-benzo[1,2,4]triazin-3-yl]-[4-(2-pyrrolidin-1-yl-ethoxy)-phenyl]-amine) at 25 mg/kg, po; conditions: in vivo
[11] = Half life in Sprague-Dawley rat at 5 mg/kg, iv; assay type: ADME, organism-based; parameters: dose 5 mg/kg, route intravenous; conditions: in vivo
[12] = Cmax in Sprague-Dawley rat at 25 mg/kg, po; assay type: ADME, organism-based; parameters: dose 25 mg/kg, route oral; conditions: in vivo
[13] = Clearance in Sprague-Dawley rat at 5 mg/kg, iv; assay type: ADME, organism-based; parameters: dose 5 mg/kg, route intravenous; conditions: in vivo
[14] = Half life in BALB/c mouse at 5 mg/kg, ip; assay type: ADME, organism-based; parameters: dose 5 mg/kg, route intraperitoneal; conditions: in vivo; how it was run: as §1
[15] = AUC (0 to infinity) in BALB/c mouse at 25 mg/kg, po; assay type: ADME, organism-based; parameters: time infinity, dose 25 mg/kg, route oral; conditions: plasma; how it was run: as §1
Rattus norvegicus [16] = assay: Bioavailability in Sprague-Dawley rat assessed as bioavailability of ([7-(2,6-Dichloro-phenyl)-5-methyl-benzo[1,2,4]triazin-3-yl]-[4-(2-pyrrolidin-1-yl-ethoxy)-phenyl]-amine) at 25 mg/kg, po; conditions: in vivo
Mus musculus [17] = assay: Tmax in BALB/c mouse assessed as Tmax of ([7-(2,6-Dichloro-phenyl)-5-methyl-benzo[1,2,4]triazin-3-yl]-[4-(2-pyrrolidin-1-yl-ethoxy)-phenyl]-amine) at 25 mg/kg, po; conditions: in vivo
[18] = AUC (0 to infinity) in Sprague-Dawley rat at 5 mg/kg, ip; assay type: ADME, organism-based; parameters: time infinity, dose 5 mg/kg, route intraperitoneal; conditions: plasma
Rattus norvegicus [19] = assay: AUC (0 to infinity) in Sprague-Dawley rat assessed as AUC of ([7-(2,6-Dichloro-phenyl)-5-methyl-benzo[1,2,4]triazin-3-yl]-[4-(2-pyrrolidin-1-yl-ethoxy)-phenyl]-amine) at 5 mg/kg, ip; assay type: ADME, organism-based, Plasma; parameters: time infinity, dose 5 mg/kg, route intraperitoneal; conditions: in vivo
[20] = AUC (0 to infinity) in Sprague-Dawley rat at 30 mg/kg, po; assay type: ADME, organism-based; parameters: time infinity, dose 30 mg/kg, route oral; conditions: plasma
[21] = AUC (0 to infinity) in Sprague-Dawley rat at 25 mg/kg, po; assay type: ADME, organism-based; parameters: time infinity, dose 25 mg/kg, route oral; conditions: plasma
Mus musculus [22] = assay: AUC (0 to infinity) in BALB/c mouse assessed as AUC of ([7-(2,6-Dichloro-phenyl)-5-methyl-benzo[1,2,4]triazin-3-yl]-[4-(2-pyrrolidin-1-yl-ethoxy)-phenyl]-amine) at 5 mg/kg, ip; assay type: ADME, organism-based, Plasma; parameters: time infinity, dose 5 mg/kg, route intraperitoneal; conditions: in vivo; how it was run: as §1
[23] = AUC (0 to infinity) in BALB/c mouse at 40 mg/kg, po; assay type: ADME, organism-based; parameters: time infinity, dose 40 mg/kg, route oral; conditions: plasma; how it was run: as §1

With `Cc1cc(-c2c(Cl)cccc2Cl)cc2nnc(Nc3ccc(OCC[N+]4([O-])CCCC4)cc3)nc12` as the compound, how does the C0 (Mus musculus [1]) read?
The C0 was 4.1 µg/mL.

What about the AUC (Rattus norvegicus [2]) of the same compound?
The AUC was 0.539 µg·h/mL.

What about the Tmax [3] of the same compound?
Its Tmax is 3.5 h.

What about the clearance [4] of the same compound?
The clearance was 0.936 L/h/kg.

What about the Cmax [5] of the same compound?
The Cmax was 0.171 µg/mL.

And the AUC(0-inf) [6]?
The AUC(0-inf) was 5.35 µg·h/mL.

And the Ki (Ephrin type-B receptor 4)?
The Ki was 7.27 nM.

What about the half-life [7] of the same compound?
The half-life was 2.3 h.

And the AUC (Mus musculus [8])?
Its AUC is 1.39 µg·h/mL.

And the AUC(0-inf) [9]?
The AUC(0-inf) was 6.52 µg·h/mL.

And the AUC (Mus musculus [10])?
Its AUC is 1.76 µg·h/mL.

And the half-life [11]?
Its half-life is 1.6 h.

What about the Cmax [12] of the same compound?
Its Cmax is 0.16 µg/mL.

And the clearance [13]?
The clearance was 0.828 L/h/kg.

What about the half-life [14] of the same compound?
Its half-life is 2.8 h.

And the AUC(0-inf) [15]?
The AUC(0-inf) was 0.939 µg·h/mL.

What about the F (Rattus norvegicus [16]) of the same compound?
The F was 3.1%.

What about the Tmax (Mus musculus [17]) of the same compound?
The Tmax was 7 h.

What about the AUC(0-inf) [18] of the same compound?
Its AUC(0-inf) is 4.99 µg·h/mL.

What about the AUC (Rattus norvegicus [19]) of the same compound?
Its AUC is 0.498 µg·h/mL.

And the AUC(0-inf) [20]?
The AUC(0-inf) was 9.31 µg·h/mL.

And the AUC(0-inf) [21]?
The AUC(0-inf) was 0.47 µg·h/mL.

What about the AUC (Mus musculus [22]) of the same compound?
The AUC was 1.4 µg·h/mL.

And the AUC(0-inf) [23]?
The AUC(0-inf) was 13.4 µg·h/mL.
